# Assay outcomes from PubChem.
# Hits are enriched below; roughly 4.2% of the tested compounds scored in any of these assays.
# hERG rescue = shields human hERG channel from block by proarrhythmic agents; Q12809; CHO-hERG, FluxOR thallium flux, dofetilide IC70 present; activation (rescue from dofetilide block), less the hit threshold, % at 10 µM; actives 0.51% (n = 310,000); AID 1511;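 active = activation above the mean of controls blocked by dofetilide plus 5 SD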;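 also: thallium influx through hERG after potassium depolarization seen as dye fluorescence rise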
# Target sequence (Q12809 whole entry, looked up): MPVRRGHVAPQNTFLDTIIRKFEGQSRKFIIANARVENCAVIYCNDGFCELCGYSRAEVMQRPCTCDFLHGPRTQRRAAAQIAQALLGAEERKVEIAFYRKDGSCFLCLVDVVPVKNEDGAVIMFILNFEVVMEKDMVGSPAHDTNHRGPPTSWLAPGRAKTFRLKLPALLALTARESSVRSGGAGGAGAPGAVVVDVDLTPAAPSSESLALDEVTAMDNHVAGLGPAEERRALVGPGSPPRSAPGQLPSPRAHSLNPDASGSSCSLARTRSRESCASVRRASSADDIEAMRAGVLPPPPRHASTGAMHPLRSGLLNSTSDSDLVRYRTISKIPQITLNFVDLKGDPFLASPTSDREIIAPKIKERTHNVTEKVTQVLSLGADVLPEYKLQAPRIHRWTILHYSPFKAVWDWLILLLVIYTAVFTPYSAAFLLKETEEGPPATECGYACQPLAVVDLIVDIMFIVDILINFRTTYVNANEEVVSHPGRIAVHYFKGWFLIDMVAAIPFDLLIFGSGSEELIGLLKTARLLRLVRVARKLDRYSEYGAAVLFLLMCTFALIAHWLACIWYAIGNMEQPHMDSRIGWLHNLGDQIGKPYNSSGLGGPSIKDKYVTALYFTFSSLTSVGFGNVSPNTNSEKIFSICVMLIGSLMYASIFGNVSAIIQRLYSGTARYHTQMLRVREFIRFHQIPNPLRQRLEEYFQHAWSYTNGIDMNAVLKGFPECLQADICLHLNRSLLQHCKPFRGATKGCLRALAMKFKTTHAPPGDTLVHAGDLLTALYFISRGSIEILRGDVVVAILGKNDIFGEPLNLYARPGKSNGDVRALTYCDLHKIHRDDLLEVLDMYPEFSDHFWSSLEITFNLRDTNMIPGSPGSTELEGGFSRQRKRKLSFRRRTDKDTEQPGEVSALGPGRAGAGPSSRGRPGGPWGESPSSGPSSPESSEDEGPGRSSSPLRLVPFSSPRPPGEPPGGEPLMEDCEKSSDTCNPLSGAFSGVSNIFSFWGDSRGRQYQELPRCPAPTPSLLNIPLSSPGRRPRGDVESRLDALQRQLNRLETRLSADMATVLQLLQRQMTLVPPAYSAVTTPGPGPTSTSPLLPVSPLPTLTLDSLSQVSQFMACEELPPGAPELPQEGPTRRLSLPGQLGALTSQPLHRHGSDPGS
# AI-2 QS mod = Vibrio harveyi AI-2 quorum sensing modulation | Vibrio harveyi JMH597 AI-2 luminescence/OD600 ratio, 9 h; active compounds read low; strain lacks LuxN and CqsS sensors; 0 = neutral-control median | activity change, % at 7.5 µM | AID 2094 | actives 0.4% (n = 300,000); in the data active = activity change below about -75%, passing the limit was not always enough; inconclusive = no clear call, values can overlap the other calls;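 also: luminescence divided by OD600 gain over 9 h not by final OD600 alone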
# KCNQ1 inh = inhibitors of human KCNQ1 potassium channel; AID 2642; CHO-K1 KCNQ1, FluxOR thallium flux fluorescence; active compounds read high; P51787; actives 1.3% (n = 310,000); B-score at 10 µM;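 active = compounds whose thallium flux B-score, printed positive for inhibition, exceeds three library SD while starting fluorescence stays within three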;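 also: channel opened by potassium depolarization with thallium stimulus after 20 min compound exposure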
# SUMO Mot1 rescue = inhibitors of SUMOylation pathway: yeast Mot1-301 growth rescue; S. cerevisiae Mot1-301 growth rescue, ATP luminescence, 38.5C; percent above DMSO median, 100 means doubled; growth rescue, % at 18.8 µM; actives 1% (n = 320,000); AID 2716;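 active = every valid replicate shows activation above 250% relative to neutral control wells; inactive = the rest, any valid replicate at or below 250%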;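 also: OY570 slx delta 5 strain wells were the positive control but not used for scaling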
# KCNQ1 pot = human KCNQ1 channel potentiation or activation; P51787; AID 2648; B-score at 10 µM; actives 0.35% (n = 310,000); CHO-K1 KCNQ1, thallium flux FluxOR fluorescence; active compounds read high;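 active = fluorescence ratio B-score, a plate-corrected score, at least three library SD, with initial intensity B-score within 5 SD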
#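 Material: CHO-K1 cells stably expressing KCNQ1. Medium: assay buffer for compound exposure, DMSO matched across wells. Reagent: K+/Tl+ depolarizing stimulus. Compound dosing: single-concentration screen. Times: 37 °C overnight plating, 90-min dark dye load, 20-min compound pretreatment. Technique: FluxOR Tl+ flux fluorescence.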
# Cl transport mod = modulates chloride dependent transport by human KCC2. Q9H2X9. KCC2 cells, thallium flux FluoZin-2 fluorescence. B-score of Tl+ flux slope (higher = more flux/activation; lower = inhibition) at 10 µM. actives 2.2% (n = 190,000);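 active = thallium flux slope and its plate-corrected score both differing from the plate sample mean at a set confidence after two filtering rounds, in either direction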;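 also: slope of fluorescence scaled to starting intensity during 10 to 20 s after thallium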
# KCC2 secondary = confirmation of human KCC2 transport modulators | HEK293-KCC2, thallium flux, FluoZin2 fluorescence; active compounds read high | actives 15% (n = 3,700) | shares compounds with Cl transport mod | AID 1713 | normalised thallium flux (F/F0 slope) at 10 µM;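 active = thallium flux slope above the same plate's solvent-only control mean plus 3 SD; inconclusive = the two replicate wells disagree; inactive = no significant difference from solvent-only control wells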
# KCC2 bumet counter = thallium flux despite bumetanide block in KCC2 cells, secondary assay 3; shares compounds with Cl transport mod; HEK293-KCC2 + bumetanide/ouabain, thallium flux FluoZin2; active compounds read high; normalized thallium flux at 10 µM; actives 49% (n = 3,700); AID 1714;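 active = thallium entry rate above the same plate's blocked-transporter control wells by more than 3 SD; inconclusive = the two repeat wells disagree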;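 also: raw slope of fluorescence over initial fluorescence between 10 and 20 s after thallium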
# KCC2 sec2 = confirmation of human KCC2 transport modulators. shares compounds with Cl transport mod. HEK293-KCC2, thallium flux FluoZin2 fluorescence; actives lie on both sides; F/F0 rise rate, 10–20 s post-thallium. normalized thallium flux at 10 µM. actives 23% (n = 3,700);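 active = thallium flux slope more than 3 SD above or below the plate's solvent-only control mean, mostly below; inconclusive = the two repeat wells disagreed; inactive = no significant shift from solvent-only controls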;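 also: raw slope with 0.1% DMSO as baseline and bumetanide as block control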
# HEK counter1 = acts in parental HEK cells, KCC2 counter-screen; actives 46% (n = 3,700); shares compounds with Cl transport mod; thallium flux rate (normalised fluorescence) at 10 µM; HEK293 parental cells, thallium flux FluoZin2, ouabain; baseline-ratio fluorescence slope, 10–20 s after thallium;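 active = thallium flux rate significantly above the same plate's solvent-only control wells, beyond their mean plus 3 SD; inconclusive = the two replicate wells gave conflicting results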
# KCC2 ouabain = confirmation of human KCC2 modulators with ouabain; shares compounds with Cl transport mod; HEK293-KCC2, thallium flux FluoZin2 fluorescence; bidirectional: low = inhibitor, high = activator; raw Tl+ flux slope (below DMSO = inhibition, above = activation) at 10 µM; actives 48% (n = 3,700); AID 1717;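 active = thallium flux slope beyond 3 SD from same-plate DMSO control mean in most replicates, usually higher, sometimes lower; inconclusive = repeat tests gave conflicting results; inactive = no significant difference from controls in most replicates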;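 also: slope of initial-normalized fluorescence between seconds 10 and 20 after thallium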
# HEK counter2 = counter-screen for KCC2 modulators: effect in parental HEK293 cells; shares compounds with Cl transport mod; thallium flux FluoZin-2 fluorescence slope; thallium flux slope at 10 µM; actives 33% (n = 3,700);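 active = thallium flux slope above the same plate's solvent-control mean plus 3 SD in both duplicate wells; inconclusive = duplicate wells that disagreed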;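 also: run without ouabain in cells lacking the KCC2 cotransporter; slope of fluorescence scaled to its starting value between 10 and 20 s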
# An asterisk follows results filed as active; i = inactive; ? = inconclusive; . = not tested or not shown.
SMILES,hERG rescue,AI-2 QS mod,KCNQ1 inh,SUMO Mot1 rescue,KCNQ1 pot,Cl transport mod,KCC2 secondary,KCC2 bumet counter,KCC2 sec2,HEK counter1,KCC2 ouabain,HEK counter2
CCCCn1c(SCC(=O)NCc2ccco2)nc2ccc(N3CCOCC3)cc2c1=O,-10,-9,i,8,i,2.3,.,.,.,.,.,.
Cc1c(Cl)cccc1NC(=S)NCCC(C)C,-8,1,i,.,i,.,.,.,.,.,.,.
O=[N+]([O-])c1cc(S(=O)(=O)Nc2cccc(C(F)(F)F)c2)ccc1-n1nnc2ccccc21,-8,25,i,12,i,-3.2*,0.007,0.0056,0.03,0.0073,0.015*,?
CCN(CC)c1ccc(C(=O)NNC(=O)CNC(=O)c2cccs2)cc1,.,.,.,4,.,.,.,.,.,.,.,.
COC(=O)Cc1[nH]n(-c2nc3ccccc3s2)c(=O)c1C(C)=Nc1ccc(Cl)cc1,-9,30,i,-20,i,7.4*,0.0087,0.014*,0.03,0.013*,?,?
COc1cc2nc(=S)n3[nH]c(COc4ccccc4C)nc3c2cc1OC,-15,3,i,31,i,-9.2*,0.0088,0.0059,0.029,0.0061*,0.01*,?
Cc1ccc(S(=O)(=O)NCc2csc(-c3cccs3)n2)cc1,-6,11,i,2,i,-2.1*,0.0054,0.0035,0.022*,0.0063,0.012*,?
Cc1nc2scc(-c3ccc(Cl)cc3)c2c(=O)o1,-5,23,i,-12,i,.,0.0094,0.0067,0.033,0.004,0.019,0.011
CCCCCn1c(=O)[nH]c2cc(C(=O)NCCCN3CCCCC3CC)ccc2c1=O (configuration not stated),-10,.,i,-7,i,.,.,.,.,.,.,.
CCC1=NN2C(=N)/C(=C\c3cccn3-c3cccc(Cl)c3)C(=O)N=C2S1,-5,44,i,159,i,8.8*,0.017,0.05*,?,0.021*,0.026*,0.021*
COc1cc(C(=O)Nc2ccc(Cl)c(C(F)(F)F)c2)cc(OC)c1OC,-6,4,i,22,i,0.15,.,.,.,.,.,.
COc1ccc(-c2cc(C)no2)cc1S(=O)(=O)N1CCOc2ccccc21,-9,10,i,-20,i,.,.,.,.,.,.,.
CCOc1cc(N2CCOCC2)c(OCC)cc1NC(=O)C(C)Oc1ccccc1 (configuration not stated),.,.,.,-6,.,.,.,.,.,.,.,.
N=C1S/C(=C\c2ccco2)C(=O)N1c1nccs1,-4,45,i,-7,9*,19*,0.028*,0.075*,?,0.028*,0.049*,0.015*
CCCSc1nc2c(c(=O)[nH]c(=O)n2C)n1C,-12,2,i,-6,i,11*,0.016,0.0048,0.027,0.0076,0.017,0.01
O=C1OC(c2ccc(O)cc2)(c2ccc(O)cc2)c2ccccc21,0,19,i,3,i,11*,0.0057,0.0096*,0.035,0.0077,0.025*,0.012
Cn1c(O)c(N=NC(=O)C2COc3ccccc3O2)c2ccccc21 (configuration not stated),-6,-8,i,72,i,-0.23,.,.,.,.,.,.
CC(=O)c1sc(NS(=O)(=O)c2ccc(C)cc2)nc1C,-1,37,i,57,i,0.22,.,.,.,.,.,.
O=[N+]([O-])c1cc(/C=N/NC(=S)Nc2ccccc2Cl)ccc1Cl,-1,14,i,.,i,7.8*,0.0058,0.015*,0.035,0.021*,0.029*,0.017*
CCC1=NN2C(=N)/C(=C\c3cccn3-c3ccc(Br)cc3)C(=O)N=C2S1,-8,32,i,.,i,11*,0.0075,0.022*,0.033,0.019*,0.025*,0.014*
CC1=C([N+](=O)[O-])C(c2ccc(Cl)cc2)NC(=O)N1 (configuration not stated),-10,2,i,-8,i,.,.,.,.,.,.,.
O=C(c1ccc(Cl)cc1)N1CCc2ccccc21,-3,-3,i,-7,i,.,.,.,.,.,.,.
COc1ccc(-n2nc(C(=O)NCC(=O)NCCc3ccc(OC)c(OC)c3)c3ccccc3c2=O)cc1Cl,-12,13,i,-4,i,.,.,.,.,.,.,.
CN(c1ccccc1)S(=O)(=O)c1ccc(C(=O)Nc2nnc(-c3ccc(F)cc3)o2)cc1,-6,11,i,303,i,18*,0.013*,0.056*,0.034,?,0.038*,0.012
COc1ccccc1OCC(=O)Nc1ccc(S(=O)(=O)N(C)c2ccccc2)cc1,-6,10,i,-5,i,.,.,.,.,.,.,.
CCc1cccc(C)c1NC(=O)CN(C)Cc1ccccc1F,-4,-6,i,.,i,-0.071,.,.,.,.,.,.
CCOc1ncccc1C(=O)N1CCN(Cc2ccc3c(c2)OCO3)CC1,-6,14,i,297,i,4.8*,0.016,0.0042,0.028,0.0077,0.018,0.0093
COC(=O)Cn1ncc(N(C)Cc2ccccc2)c(Cl)c1=O,-9,11,i,142,i,.,.,.,.,.,.,.
Cc1ccc(Cl)cc1N1CCN(C(=O)Cc2csc(Nc3nc(=S)[nH]c4ccccc34)n2)CC1,-14,14,i,-4,i,19*,0.013*,0.053*,?,0.032*,0.054*,0.014*
COc1cc(/C=C(\C#N)C(=O)NCc2ccccc2)ccc1OCc1ccc(C(=O)O)cc1,-10,25,i,7,i,-4.1*,0.0087,0.0088*,0.034,0.0084,?,0.011
